Test results as given in ChEMBL document CHEMBL1127092, “Crystal and molecular structure and in vitro antiproliferative and antitumor activity of two organotin (IV) carbohydrate compounds” (J Med Chem, 1993).

Columns and labels:
Assay type in all cases: functional, cell-based, Mus musculus
L1210 = assay: Antitumor activity against L1210 cell line determined by reduction of the [3H]thymidine incorporation after a 24-h incubation period
In short: (§1)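 Mouse ascites tumor cells harvested 7 days after i.p. transplantation, washed, preincubated 4 h at 2.10^5 cells/mL in RPMI 1640 with 10% FCS and 1 mM glutamine under 5% CO2. Cells then exposed to compounds (ethanol stocks diluted in medium) for 24 h at 37°C. [3H]TdR (0.5 μCi) was added […] and cells were harvested 8 h later. Values are means of two experiments, each in 4-fold.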

MOPC 315 = assay: Antitumor activity against MOPC315 cell line determined by reduction of the [3H]thymidine incorporation after a 24-h incubation period; in short: as §1
P815 = assay: Antitumor activity against P815 cell line determined by reduction of the [3H]thymidine incorporation after a 24-h incubation period; in short: as §1

| IC50 (L1210) | IC50 (MOPC 315) | IC50 (P815) | Substance |
| --- | --- | --- | --- |
| > 5000 nM | > 5000 nM | > 5000 nM | 5-(2,2-Dimethyl-[1,3]dioxolan-4-yl)-2,2-dimethyl-6-[(triphenylstannanyl)-methyl]-tetrahydro-furo[2,3-d][1,3]dioxol-6-ol |
| 760 nM | 670 nM | 540 nM | 5-(2,2-Dimethyl-[1,3]dioxolan-4-yl)-2,2-dimethyl-6-triphenylstannanyl-tetrahydro-furo[2,3-d][1,3]dioxol-6-ol |
| 180 nM | 200 nM | 130 nM | TRIPHENYLTIN CHLORIDE |
